Calls of active or inactive are those of the source. The rule behind the calls is not given here.

Test [1] concerns MCF7. Kind of test: Antiproliferative activity against human breast cancer cell line MCF7. The format is functional. The gist of the method:
(§1)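 Cells kept in RPMI 1640 with 2 mM L-glutamine and 10% FCS at 37 °C, 5% CO2. Seeded 5 × 10³/well, left 24 h to adhere, then exposed 72 h to 0.1 nM–100 µM final (DMSO stocks diluted in medium, n = 8). MTT 400 µg/mL final added at dosing and at 72 h, 4 h at 37 °C. Formazan dissolved in DMSO:glycine pH 10.5, A550 read. GI50 from triplicate tests.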

For test [2], the system named is MDA-MB-468. The test can be described thus: Antiproliferative activity against human breast cancer cell line MDA468. The format is functional. The gist of the method:
as §1

In test [3] the test system is KM12. Kind of test: Antiproliferative activity against human colon cancer cell line KM12. It counts as functional. The gist of the method:
as §1

Test [4] deals with HCC 2998. The test can be described thus: Antiproliferative activity against human colon cancer cell line HCC2998. It counts as functional. The gist of the method:
as §1

Test [5] deals with MCF7. The test can be described thus: Ability to induce CYP1A1 protein expression in […] human breast cancer cell line MCF7. It counts as functional, cell-based. The gist of the method: (§2)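 Whole-cell lysates from untreated cultures and from cells exposed 24 h to 10 nM–10 µM compound. Protein-normalized samples heated 95 °C 5 min, run on 10% SDS-PAGE and electroblotted to PVDF. Probed with polyclonal anti-human CYP1A1/1A2 antiserum and an alkaline phosphatase secondary, developed with BCIP/NBT. Recombinant CYP1A1 served as positive control for the 52 kDa band.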

Test [6] has as its system MDA-MB-468. Kind of test: Ability to induce CYP1A1 protein expression in […] human breast cancer cell line MDA468. It counts as functional, cell-based. The gist of the method:
as §2

The test system of test [7] is KM12. Kind of test: Ability to induce CYP1A1 protein expression in sensitive human colon cancer cell line KM12. The format is functional, cell-based. An outline of the steps: as §2
The subject of test [8] is HCC 2998. Kind of test: Ability to induce CYP1A1 protein expression in sensitive human colon cancer cell line HCC2998. It counts as functional, cell-based. The gist of the method:
as §2

For the compound `COc1ccc(-c2nc3cc(F)ccc3s2)cc1O`, the GI50 (commonly the concentration that inhibits growth by half) came to 0.5 µM in test [1], 0.05 µM in test [2], 18.4 µM in test [3] and 7.6 µM in test [4].
As to `Fc1ccc2sc(-c3ccc4c(c3)OCO4)nc2c1`, the outcome in test [5] and in test [6] was Active. For the same compound, the GI50 in test [1] is 20.7 µM; in test [2] it was 0.57 µM; in test [3], 25.1 µM; in test [4], 22.3 µM.
For the compound `COc1ccc(-c2nc3ccccc3s2)cc1OC`, the outcome in test [5] and in test [6] was Active. Besides, the GI50 in test [1] was 52.7 µM; in test [2], 0.53 µM; in test [3], 74.2 µM; in test [4], 42.5 µM.
Turning to `CCOc1ccc(-c2nc3cc(F)ccc3s2)cc1OCC`, the values for the GI50 in test [2] and in test [3] were 0.055 µM and 38.5 µM, respectively.
`COc1ccc(-c2nc3cc(F)ccc3s2)c(OC)c1OC`: the 50% growth inhibitory concentration (GI50) in test [1] amounted to 0.023 µM; in test [2], 0.12 µM; in test [3], 14.2 µM; in test [4], 0.037 µM.
The corresponding values for `c1ccc2sc(-c3ccc4c(c3)OCO4)nc2c1` are 57.8 µM, 0.8 µM, 98.6 µM and 68.3 µM.
In the same order, the values of `COc1ccc(-c2nc3cc(Br)ccc3s2)cc1OC` are 13.6 µM, 0.77 µM, 65.2 µM and 20 µM.
Turning to `COc1cc(-c2nc3cc(F)ccc3s2)cc(O)c1OC`, the GI50 turned out to be 0.653 µM in test [1], 0.088 µM in test [2], 47.5 µM in test [3] and 6.49 µM in test [4].
In the same order, the values of `COc1ccc(-c2nc3cc(F)ccc3s2)cc1I` are 0.82 µM, 0.36 µM, 6.9 µM and 0.94 µM.
For `Oc1ccc(-c2nc3cc(F)ccc3s2)cc1O`, the GI50 in test [1] is 0.72 µM; in test [2], 0.19 µM; in test [3], 13 µM; in test [4], 1.64 µM.
In the same order, the values of `CCOc1cc(-c2nc3cc(F)ccc3s2)ccc1OC` are 0.08 µM, 0.092 µM, 5.42 µM and 3.32 µM.
The corresponding values for `COc1ccc(-c2nc3cc(F)ccc3s2)cc1Br` are 0.85 µM, 0.42 µM, 6.7 µM and 3.45 µM.
As for `Cc1cc(-c2nc3ccccc3s2)ccc1N`, the GI50 in test [2] was under 0.0001 µM; in test [3] it was over 100 µM; in test [4] it was over 100 µM.
For `COc1ccc(-c2nc3cc(F)ccc3s2)cc1Cl`, the GI50 in test [1] worked out at 0.76 µM; in test [2], 0.48 µM; in test [3] it was 7.05 µM; in test [4], 2.5 µM.
For `COc1ccc(-c2nc3c(F)cccc3s2)cc1OC`, the 50% growth inhibitory concentration (GI50) turned out to be 0.005 µM in test [1], 0.005 µM in test [2], 0.85 µM in test [3] and 1.06 µM in test [4].
For `COc1cc(-c2nc3cc(F)ccc3s2)ccc1O`, the GI50 amounted to 0.75 µM in test [1], 0.17 µM in test [2], 47.3 µM in test [3] and 1.04 µM in test [4].
As to `Oc1ccc(-c2nc3ccccc3s2)cc1O`, the GI50 in test [1] came to 2.19 µM; in test [2] it was 0.22 µM; in test [3], 15.6 µM; in test [4], 6.99 µM.
Consider `COc1ccc(-c2nc3cc(F)ccc3s2)cc1OC`, for which the outcome in test [5] and in test [6] was Active. Further, the outcome in test [7] and in test [8] was inactive. Also, the GI50 is under 0.0001 µM in test [2] and 0.29 µM in test [3].
Regarding `COc1ccc(-c2nc3cc(F)ccc3s2)cc1C`, the concentration for 50% growth inhibition (GI50) turned out to be 0.048 µM in test [1], 0.058 µM in test [2], 18.6 µM in test [3] and 0.54 µM in test [4].
The corresponding values for `COc1cc(-c2nc3cc(F)ccc3s2)cc(OC)c1OC` are 0.0019 µM, 0.0021 µM, 13 µM and 21.1 µM.
The corresponding values for `COc1ccc(-c2nc3cc(F)ccc3s2)cc1F` are 0.87 µM, 0.64 µM, 20.6 µM and 13.7 µM.
In the same order, the values of `COc1cc(OC)cc(-c2nc3cc(F)ccc3s2)c1` are 1.23 µM, 0.31 µM, 7.55 µM and 5.21 µM.
For `COc1ccc(-c2nc3ccc(F)cc3s2)cc1OC`, the GI50 in test [1] worked out at 0.062 µM; in test [2], 0.005 µM; in test [3] it was 24.1 µM; in test [4], 6.21 µM.
In the same order, the values of `COc1ccc(-c2nc3cc(Cl)ccc3s2)cc1OC` are 27.9 µM, 1 µM, 12.4 µM and 4.88 µM.
In the same order, the values of `COCOc1ccc(-c2nc3cc(F)ccc3s2)cc1OC` are 0.065 µM, 0.048 µM, 19.2 µM and 53.5 µM.
On to `Cc1cc(-c2nc3cc(F)ccc3s2)ccc1N`, for which the GI50 was under 0.0001 µM in test [2], over 100 µM in test [3] and over 100 µM in test [4].
Consider `COc1ccc(-c2nc3cc(F)ccc3s2)cc1`, for which the GI50 in test [1] came to 0.49 µM; in test [2], 0.33 µM; in test [3], 24.6 µM; in test [4], 12.4 µM.
